Measured values as given in ChEMBL document CHEMBL2384952, “Synthesis, antifungal and cytotoxic activities of 2-aryl-3-((piperidin-1-yl)ethyl)thiazolidinones” (Eur J Med Chem, 2013).
Values after ≈ are worked out from the molar mass of the structure shown.

Legend:
Vero [1] = assay: Cytotoxicity against African green monkey Vero cells at 3150 ug/mL by neutral red dye uptake assay relative to control; assay type: cell-based; details: chlorocebus sabaeus
Method in brief: (§1)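 Vero cells (over 99% viable by trypan blue exclusion) were exposed to serial compound dilutions in E-MEM, with fresh E-MEM as negative control, for 72 h at 37 °C, 5% CO2. Cells were then given 3.3 mg/L neutral red for 2 h, and the dye was extracted with 50% ethanol/1% acetic acid. A540 was read, and viability was calculated as treated/control absorbance × 100.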

Trichosporon asahii = assay: Antifungal activity against Trichosporon asahii after 48 hrs by CLSI M27A3 broth microdilution method; assay type: functional
Method in brief: (§2)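 Yeasts were kept on Sabouraud dextrose agar and subcultured at 35 °C for at least 2 days. They were suspended in saline to McFarland 0.5 and diluted in RPMI. Ten successive dilutions were made from a 1.6 mg/mL DMSO stock per CLSI broth microdilution, then incubated at 37 °C for 48 h. Growth was read visually against a growth-control well, and MIC is the lowest concentration inhibiting growth.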

Vero [2] = assay: Cytotoxicity against African green monkey Vero cells at 49 ug/mL by neutral red dye uptake assay relative to control; assay type: cell-based; details: chlorocebus sabaeus; method in brief: as §1
Geotrichum = assay: Antifungal activity against Geotrichum species after 48 hrs by CLSI M27A3 broth microdilution method; assay type: functional; method in brief: as §2
Rhodotorula [3] = assay: Antifungal activity against Rhodotorula species after 48 hrs by CLSI M27A3 broth microdilution method; assay type: functional; method in brief: as §2
Vero [4] = assay: Cytotoxicity against African green monkey Vero cells at 394 ug/mL by neutral red dye uptake assay relative to control; assay type: cell-based; details: chlorocebus sabaeus; method in brief: as §1
Vero [5] = assay: Cytotoxicity against African green monkey Vero cells at 98 ug/mL by neutral red dye uptake assay relative to control; assay type: cell-based; details: chlorocebus sabaeus; method in brief: as §1
Candida albicans = assay: Antifungal activity against Candida albicans after 48 hrs by CLSI M27A3 broth microdilution method; assay type: functional; method in brief: as §2
Candida parapsilosis = assay: Antifungal activity against Candida parapsilosis after 48 hrs by CLSI M27A3 broth microdilution method; assay type: functional; details: Lodderomyces parapsilosis; method in brief: as §2
Vero [6] = assay: Cytotoxicity against African green monkey Vero cells at 197 ug/mL by neutral red dye uptake assay relative to control; assay type: cell-based; details: chlorocebus sabaeus; method in brief: as §1
Papiliotrema laurentii = assay: Antifungal activity against Cryptococcus laurentii after 48 hrs by CLSI M27A3 broth microdilution method; assay type: functional; method in brief: as §2
Vero [7] = assay: Cytotoxicity against African green monkey Vero cells at 1575 ug/mL by neutral red dye uptake assay relative to control; assay type: cell-based; details: chlorocebus sabaeus; method in brief: as §1
Vero [8] = assay: Cytotoxicity against African green monkey Vero cells at 12.3 ug/mL by neutral red dye uptake assay relative to control; assay type: cell-based; details: chlorocebus sabaeus; method in brief: as §1
Vero [9] = assay: Cytotoxicity against African green monkey Vero cells at 25 ug/mL by neutral red dye uptake assay relative to control; assay type: cell-based; details: chlorocebus sabaeus; method in brief: as §1
[10] = system: Meyerozyma guilliermondii; assay: Antifungal activity against Candida guilliermondii after 48 hrs by CLSI M27A3 broth microdilution method; assay type: functional; method in brief: as §2
Vero [11] = assay: Cytotoxicity against African green monkey Vero cells at 787 ug/mL by neutral red dye uptake assay relative to control; assay type: cell-based; details: chlorocebus sabaeus; method in brief: as §1
Rhodotorula [12] = assay: Ratio of fluconazole MFC to compound MFC for Rhodotorula species; assay type: functional
Rhodotorula [13] = assay: Ratio of fluconazole MIC to compound MIC for Rhodotorula species; assay type: functional

Row | SMILES | MIC (Trichosporon asahii) [mg/L] | MIC (Geotrichum) [mg/L] | MIC (Rhodotorula [3]) [mg/L] | MIC (Candida albicans) [mg/L] | MIC (Candida parapsilosis) [mg/L] | MIC (Papiliotrema laurentii) [mg/L] | Cell viability (Vero [1]) [%] | MFC (Trichosporon asahii) [mg/L] | Cell viability (Vero [2]) [%] | MFC (Geotrichum) [mg/L] | MFC (Rhodotorula [3]) [mg/L] | Cell viability (Vero [4]) [%] | Cell viability (Vero [5]) [%] | MFC (Candida albicans) [mg/L] | MFC (Candida parapsilosis) [mg/L] | Cell viability (Vero [6]) [%] | MFC (Papiliotrema laurentii) [mg/L] | Cell viability (Vero [7]) [%] | Cell viability (Vero [8]) [%] | Cell viability (Vero [9]) [%] | other results
1 | O=C1CSC(c2ccccc2F)N1CCN1CCCCC1 (configuration not stated) | > 400 | > 400 | 36 (≈ 117 µM) | 100 (≈ 324 µM) | 100 (≈ 324 µM) | 100 (≈ 324 µM) | 10 | > 400 | 95 | > 400 | 36 (≈ 117 µM) | 45 | 82 | 100 (≈ 324 µM) | 100 (≈ 324 µM) | 65 | 100 (≈ 324 µM) | 10 | 100 | 100 | MFC [10]: 133 mg/L (≈ 431 µM); MIC [10]: 133 mg/L (≈ 431 µM); Cell viability (Vero [11]): 10%
2 | O=C1CSC(c2cccc([N+](=O)[O-])c2)N1CCN1CCCCC1 (configuration not stated) | > 400 | 100 (≈ 298 µM) | 16.5 (≈ 49.2 µM) | 50 (≈ 149 µM) | 100 (≈ 298 µM) | 100 (≈ 298 µM) | 2 | > 400 | 100 | 100 (≈ 298 µM) | 16.5 (≈ 49.2 µM) | 60 | 94 | 50 (≈ 149 µM) | 100 (≈ 298 µM) | 75 | 100 (≈ 298 µM) | 7 | 100 | 100 | Ratio (Rhodotorula [12]): 1.6; Ratio (Rhodotorula [13]): 1.6; MFC [10]: 100 mg/L (≈ 298 µM); MIC [10]: 100 mg/L (≈ 298 µM); Cell viability (Vero [11]): 15%
3 | O=C1CSC(c2cccc(F)c2)N1CCN1CCCCC1 (configuration not stated) | > 400 | > 400 | 33.5 (≈ 109 µM) | 150 (≈ 486 µM) | 100 (≈ 324 µM) | 100 (≈ 324 µM) | 13 | > 400 | 97 | > 400 | 33.5 (≈ 109 µM) | 60 | 92 | 150 (≈ 486 µM) | 100 (≈ 324 µM) | 84 | 100 (≈ 324 µM) | 17 | 100 | 100 | MFC [10]: 100 mg/L (≈ 324 µM); MIC [10]: 100 mg/L (≈ 324 µM); Cell viability (Vero [11]): 27%
4 | O=C1CSC(c2ccc(F)cc2)N1CCN1CCCCC1 (configuration not stated) | 100 (≈ 324 µM) | 50 (≈ 162 µM) | 25 (≈ 81.1 µM) | 45 (≈ 146 µM) | 100 (≈ 324 µM) | 100 (≈ 324 µM) | 11 | 100 (≈ 324 µM) | 100 | 50 (≈ 162 µM) | 25 (≈ 81.1 µM) | 52 | 87 | 45 (≈ 146 µM) | 100 (≈ 324 µM) | 73 | 100 (≈ 324 µM) | 14 | 100 | 100 | MFC [10]: 100 mg/L (≈ 324 µM); MIC [10]: 100 mg/L (≈ 324 µM); Cell viability (Vero [11]): 17%

Stronger by MIC (Trichosporon asahii), values ahead:

Row | MIC (Trichosporon asahii) [mg/L] | MIC (Geotrichum) [mg/L] | MIC (Rhodotorula [3]) [mg/L] | MIC (Candida albicans) [mg/L] | MIC (Candida parapsilosis) [mg/L] | MIC (Papiliotrema laurentii) [mg/L] | SMILES | Cell viability (Vero [1]) [%] | MFC (Trichosporon asahii) [mg/L] | Cell viability (Vero [2]) [%] | MFC (Geotrichum) [mg/L] | MFC (Rhodotorula [3]) [mg/L] | Cell viability (Vero [4]) [%] | Cell viability (Vero [5]) [%] | MFC (Candida albicans) [mg/L] | MFC (Candida parapsilosis) [mg/L] | Cell viability (Vero [6]) [%] | MFC (Papiliotrema laurentii) [mg/L] | Cell viability (Vero [7]) [%] | Cell viability (Vero [8]) [%] | Cell viability (Vero [9]) [%] | other results
5 | 66.5 (≈ 205 µM) | 50 (≈ 154 µM) | 33 (≈ 102 µM) | 75 (≈ 231 µM) | 100 (≈ 308 µM) | 100 (≈ 308 µM) | O=C1CSC(c2ccccc2Cl)N1CCN1CCCCC1 (configuration not stated) | 22 | 66.5 (≈ 205 µM) | 100 | 50 (≈ 154 µM) | 33 (≈ 102 µM) | 31 | 94 | 75 (≈ 231 µM) | 100 (≈ 308 µM) | 71 | 100 (≈ 308 µM) | 16 | 100 | 100 | MFC [10]: 100 mg/L (≈ 308 µM); MIC [10]: 100 mg/L (≈ 308 µM); Cell viability (Vero [11]): 38%
6 | 50 (≈ 156 µM) | 41.5 (≈ 130 µM) | 16.5 (≈ 51.5 µM) | 100 (≈ 312 µM) | 100 (≈ 312 µM) | 100 (≈ 312 µM) | COc1ccccc1C1SCC(=O)N1CCN1CCCCC1 (configuration not stated) | 5 | 50 (≈ 156 µM) | 100 | 41.5 (≈ 130 µM) | 16.5 (≈ 51.5 µM) | 67 | 100 | 100 (≈ 312 µM) | 100 (≈ 312 µM) | 72 | 100 (≈ 312 µM) | 17 | 100 | 100 | Ratio (Rhodotorula [12]): 1.6; Ratio (Rhodotorula [13]): 1.6; MFC [10]: 100 mg/L (≈ 312 µM); MIC [10]: 100 mg/L (≈ 312 µM); Cell viability (Vero [11]): 30%
